Activity calls are given as the source filed them. No cut-off for these calls is given here.

The target in data set [1] is Sodium-dependent noradrenaline transporter (Homo sapiens, UniProt P23975). The data set is described as follows: Inhibition of human NET expressed in CHOK1 cells incubated for 45 mins by [3H]-norepinephrine uptake assay. The class given is cell-based, CHO-K1. An outline of the steps:
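Human NET stably expressed in CHO cells (Ham/F12, 10% FBS), seeded 3 × 10^5 cells/mL, overnight culture. In HEPES-buffered salt/glucose buffer with 0.5% BSA, compound then [3H]-norepinephrine (diluted to 200 nM before addition) added; uptake 45 min, two PBS washes, scintillation counting. 10 µM desipramine taken as 100% inhibition; IC50 and 95% confidence interval from n=2.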

In data set [2] the target is Sodium-dependent serotonin transporter (Homo sapiens, UniProt P31645). The data set is described as follows: Inhibition of human SERT expressed in CHOK1 cells incubated for 20 mins by [3H]-5-hydroxytryptamine uptake assay. The format is cell-based, CHO-K1. The method, boiled down: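 CHO cells stably expressing human SERT, cultured in Ham/F12 plus 10% FBS, plated 3 × 10^5 cells/mL overnight. Buffer: 126 mM NaCl, 10 mM HEPES, glucose, 0.5% BSA; compound added at 10× then diluted, followed by [3H]-5-HT (200 nM stock). After 20 min, buffer removed, cells washed twice with PBS, radioactivity counted; IC50 and 95% CI from two experiments.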

Data set [3] addresses Sodium-dependent dopamine transporter (Homo sapiens, UniProt Q01959). The data set is described as follows: Inhibition of human DAT expressed in CHOK1 cells incubated for 60 mins by [3H]-dopamine uptake assay. The format is cell-based, CHO-K1. The method, boiled down: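 CHO cells stably expressing human DAT, grown in Ham/F12 with 10% FBS, seeded 3 × 10^5 cells/mL and cultured overnight. Compound added in buffer (NaCl, KCl, KH2PO4, MgSO4, 10 mM HEPES, CaCl2, glucose, 0.5% BSA), then [3H]-dopamine (200 nM stock, with 10 µM cold dopamine stock); 60 min uptake, PBS wash, scintillation count. 100 µM nomifensine as 100% inhibition; IC50 with 95% CI, n=2.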

Data set [4] is filed under the species Homo sapiens. Briefly: Selectivity index, ratio of IC50 for human SERT to IC50 for human NET. The method, boiled down: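 Ratio of IC50s from two [3H]-uptake assays in CHO cells (SERT or human NET expressing), seeded overnight in HEPES-buffered saline with glucose and 0.5% BSA. Radioligand added from 200 nM dilutions. SERT: [3H]-5-hydroxytryptamine, 20 min. NET: [3H]-norepinephrine, 45 min. Washed, scintillation counted; IC50 with 95% CI, n=2.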

The species named for data set [5] is Homo sapiens. Briefly: Selectivity index, ratio of IC50 for human DAT to IC50 for human NET. An outline of the steps:
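Ratio of IC50s from two [3H]-uptake assays in CHO cells stably expressing human DAT or NET, seeded overnight in HEPES-buffered saline with glucose and 0.5% BSA. Radioligand added from 200 nM dilutions. DAT: [3H]-dopamine plus cold dopamine (10 µM dilution), 60 min. NET: [3H]-norepinephrine, 45 min. Washed, scintillation counted; IC50 with 95% CI, n=2.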

The subject of data set [6] is Rattus norvegicus. Briefly: In-vivo occupancy at NET in Sprague-Dawley rat brain cortex at 3 mg/kg, iv by [3H]-nisoxetine […] assay. The class given is functional. An outline of the steps:
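Female Sprague-Dawley rats under urethane anaesthesia (i.p.) got compound i.v. The left cortex was removed 20 min later and homogenised in Tris-Cl pH 7.5/NaCl/KCl buffer. Membranes at 4 mg/mL protein were incubated 1 h at room temperature with [3H]-nisoxetine (25 nmol/L solution), with desipramine for nonspecific binding. Filtered on GF/B; occupancy taken against vehicle specific binding (100%).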

The target in the next data set is CYP2D6 (Homo sapiens, UniProt P10635). Briefly: Inhibition of CYP2D6 (unknown origin) at 10 uM. The class given is ADME.
For the next data set, the target named is hERG (KCNH2) (Homo sapiens, UniProt Q12809). Briefly: Inhibition of human ERG at 10 uM.
The test system of data set [7] is Rattus norvegicus. Briefly: Increase in urethral resistance in rat assessed as increase in leak point pressure at 0.3 to 3 mg/kg, iv measured 30 mins post dose by Evans blue dye based assay. The class given is functional, organism-based. As to conditions: Urethra.
The test system of data set [8] is Rattus norvegicus. The data set is described as follows: Increase in urethral resistance in rat assessed as increase in leak point pressure at 1 to 10 mg/kg, sc measured 30 mins post dose by Evans blue dye based assay. The format is functional, organism-based. Conditions: Urethra.

Chain of Sodium-dependent dopamine transporter (Q01959 whole entry): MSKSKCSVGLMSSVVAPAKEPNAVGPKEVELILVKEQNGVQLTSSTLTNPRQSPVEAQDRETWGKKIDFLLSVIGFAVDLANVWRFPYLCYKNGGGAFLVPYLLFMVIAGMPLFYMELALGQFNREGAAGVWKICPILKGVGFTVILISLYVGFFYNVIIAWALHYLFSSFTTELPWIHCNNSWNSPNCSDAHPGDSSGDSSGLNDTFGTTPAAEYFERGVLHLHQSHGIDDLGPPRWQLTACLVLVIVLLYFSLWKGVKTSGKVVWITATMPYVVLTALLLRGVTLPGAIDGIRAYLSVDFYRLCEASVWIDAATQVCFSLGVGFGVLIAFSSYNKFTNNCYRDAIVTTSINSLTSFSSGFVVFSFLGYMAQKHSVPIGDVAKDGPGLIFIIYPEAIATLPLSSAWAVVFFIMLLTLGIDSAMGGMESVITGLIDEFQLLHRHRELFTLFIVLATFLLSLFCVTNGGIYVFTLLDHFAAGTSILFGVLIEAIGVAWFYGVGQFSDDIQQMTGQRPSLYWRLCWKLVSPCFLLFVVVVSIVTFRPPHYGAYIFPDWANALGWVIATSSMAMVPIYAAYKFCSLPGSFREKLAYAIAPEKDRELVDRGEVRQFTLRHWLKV
Chain of Sodium-dependent noradrenaline transporter (P23975 whole entry): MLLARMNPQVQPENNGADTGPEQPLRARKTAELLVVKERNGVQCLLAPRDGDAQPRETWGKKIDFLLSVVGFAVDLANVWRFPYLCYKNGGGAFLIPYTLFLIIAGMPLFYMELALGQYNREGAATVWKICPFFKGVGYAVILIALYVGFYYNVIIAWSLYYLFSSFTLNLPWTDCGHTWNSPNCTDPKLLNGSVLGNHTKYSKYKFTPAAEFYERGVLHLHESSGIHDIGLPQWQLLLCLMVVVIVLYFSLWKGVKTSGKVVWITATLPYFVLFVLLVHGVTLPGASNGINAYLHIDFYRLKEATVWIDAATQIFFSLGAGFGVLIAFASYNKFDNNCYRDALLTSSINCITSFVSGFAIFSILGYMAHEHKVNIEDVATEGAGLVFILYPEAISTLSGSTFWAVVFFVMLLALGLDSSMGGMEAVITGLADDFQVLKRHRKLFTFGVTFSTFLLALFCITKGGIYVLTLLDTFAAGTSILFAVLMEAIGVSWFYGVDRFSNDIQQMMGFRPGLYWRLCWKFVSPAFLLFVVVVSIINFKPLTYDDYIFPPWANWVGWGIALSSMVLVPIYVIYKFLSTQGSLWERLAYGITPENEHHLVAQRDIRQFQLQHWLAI
Chain of Sodium-dependent serotonin transporter (P31645 whole entry): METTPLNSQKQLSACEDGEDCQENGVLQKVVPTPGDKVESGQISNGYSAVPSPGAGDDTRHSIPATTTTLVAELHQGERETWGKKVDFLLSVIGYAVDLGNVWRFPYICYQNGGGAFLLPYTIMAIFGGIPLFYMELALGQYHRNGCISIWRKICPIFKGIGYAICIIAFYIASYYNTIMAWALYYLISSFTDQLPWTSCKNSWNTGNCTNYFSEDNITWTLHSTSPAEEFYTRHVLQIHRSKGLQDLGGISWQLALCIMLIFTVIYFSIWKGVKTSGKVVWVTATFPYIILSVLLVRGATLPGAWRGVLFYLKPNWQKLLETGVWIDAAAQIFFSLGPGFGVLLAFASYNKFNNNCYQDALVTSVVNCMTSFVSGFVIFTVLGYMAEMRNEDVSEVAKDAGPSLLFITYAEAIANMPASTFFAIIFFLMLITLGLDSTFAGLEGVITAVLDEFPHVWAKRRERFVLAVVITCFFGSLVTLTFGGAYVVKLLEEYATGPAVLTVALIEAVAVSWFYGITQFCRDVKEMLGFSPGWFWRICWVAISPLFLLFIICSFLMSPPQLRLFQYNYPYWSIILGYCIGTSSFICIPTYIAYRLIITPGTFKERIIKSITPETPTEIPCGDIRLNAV
Chain of CYP2D6 (P10635 whole entry): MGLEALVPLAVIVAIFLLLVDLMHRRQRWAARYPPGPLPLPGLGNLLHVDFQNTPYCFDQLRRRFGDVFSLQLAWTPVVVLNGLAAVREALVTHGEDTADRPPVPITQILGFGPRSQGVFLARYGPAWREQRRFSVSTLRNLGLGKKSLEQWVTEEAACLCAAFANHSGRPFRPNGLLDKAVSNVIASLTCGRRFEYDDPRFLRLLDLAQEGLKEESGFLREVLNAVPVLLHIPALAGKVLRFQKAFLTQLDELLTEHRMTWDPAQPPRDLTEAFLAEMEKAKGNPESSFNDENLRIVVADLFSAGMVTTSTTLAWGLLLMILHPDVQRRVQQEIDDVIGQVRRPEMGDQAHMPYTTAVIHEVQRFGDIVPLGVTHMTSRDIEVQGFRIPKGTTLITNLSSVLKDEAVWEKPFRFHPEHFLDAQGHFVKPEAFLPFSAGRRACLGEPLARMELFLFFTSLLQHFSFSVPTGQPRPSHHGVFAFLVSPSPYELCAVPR
Chain of hERG (KCNH2) (Q12809 whole entry): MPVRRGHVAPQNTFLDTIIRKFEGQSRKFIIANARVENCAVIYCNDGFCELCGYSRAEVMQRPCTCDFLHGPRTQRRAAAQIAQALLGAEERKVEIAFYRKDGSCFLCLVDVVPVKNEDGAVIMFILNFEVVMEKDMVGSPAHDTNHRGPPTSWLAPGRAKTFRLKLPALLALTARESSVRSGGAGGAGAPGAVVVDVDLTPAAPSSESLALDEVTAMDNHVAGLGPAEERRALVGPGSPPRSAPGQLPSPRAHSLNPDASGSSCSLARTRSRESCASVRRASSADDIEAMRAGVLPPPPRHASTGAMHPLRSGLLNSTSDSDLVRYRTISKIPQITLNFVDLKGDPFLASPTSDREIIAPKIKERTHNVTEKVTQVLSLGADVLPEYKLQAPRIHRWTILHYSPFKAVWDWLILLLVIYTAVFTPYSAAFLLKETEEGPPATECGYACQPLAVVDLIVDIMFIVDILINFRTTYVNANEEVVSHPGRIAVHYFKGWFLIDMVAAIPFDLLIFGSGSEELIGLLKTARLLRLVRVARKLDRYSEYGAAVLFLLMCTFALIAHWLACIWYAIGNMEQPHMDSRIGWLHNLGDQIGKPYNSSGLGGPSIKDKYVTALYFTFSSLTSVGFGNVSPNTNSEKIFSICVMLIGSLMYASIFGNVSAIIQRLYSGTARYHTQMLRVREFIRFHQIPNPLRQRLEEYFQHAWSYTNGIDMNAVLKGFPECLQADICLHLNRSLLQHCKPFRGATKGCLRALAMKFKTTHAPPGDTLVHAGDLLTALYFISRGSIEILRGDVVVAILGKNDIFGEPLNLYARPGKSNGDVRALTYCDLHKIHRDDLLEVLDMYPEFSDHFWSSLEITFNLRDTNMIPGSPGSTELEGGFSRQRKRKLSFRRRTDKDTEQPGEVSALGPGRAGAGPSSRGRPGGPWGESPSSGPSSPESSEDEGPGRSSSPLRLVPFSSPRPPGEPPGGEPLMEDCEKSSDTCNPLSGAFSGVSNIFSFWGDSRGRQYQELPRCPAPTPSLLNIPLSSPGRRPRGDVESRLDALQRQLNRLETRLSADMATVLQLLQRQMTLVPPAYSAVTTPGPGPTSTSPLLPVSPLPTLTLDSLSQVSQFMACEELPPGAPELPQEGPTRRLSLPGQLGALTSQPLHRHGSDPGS

For orientation: IC50 means the point on the concentration scale where inhibition reaches its midpoint. A higher IC50 goes with lower potency. Consider `CC(=O)NC[C@@H]1CNCCO[C@H]1c1ccc(F)c(Cl)c1.O=C(O)/C=C/C(=O)O`, for which the IC50 in [1] is 13 nM; in data set [2], more than 1000 nM; in data set [3], more than 1000 nM. Besides, the Ratio IC50 in the data set filed under Homo sapiens [4] and in the data set filed under Homo sapiens [5] was more than 76 in each case. In the data set on Rattus norvegicus [6], the Occ is 1.7%.
For orientation: inhibition means how much of the control response was suppressed. Turning to `OC[C@H]1CNCCO[C@@H]1c1ccc(Cl)c(Cl)c1`, the results for the IC50 in data set [1], in [2] and in [3] were 5.8 nM, 36 nM and 1400 nM, respectively. In addition, the Ratio IC50 in the data set listed under Homo sapiens [4] was found to be 6.1; in the data set filed under Homo sapiens [5], 230. Besides, on CYP2D6, the inhibition at 10 µM stood at 45%.
Take `OC[C@@H]1CNCCO[C@@H]1c1ccc(Cl)c(Cl)c1`: the IC50 in data set [1] was 8.5 nM; in data set [2], 11 nM; in data set [3], more than 1000 nM. The values for the Ratio IC50 in the data set listed under Homo sapiens [4] and in the data set listed under Homo sapiens [5] were 1.3 and more than 120, respectively. This compound returned an inhibition at 10 µM against CYP2D6 of 58%.
For the compound `CC(=O)NC[C@@H]1CNCCO[C@H]1c1ccc(Cl)c(C)c1`, the IC50 in data set [1] was 3.3 nM; in data set [2], 480 nM; in data set [3], more than 1000 nM. Besides, the Ratio IC50 is 150 in the data set filed under Homo sapiens [4] and more than 300 in the data set filed under Homo sapiens [5].
Regarding `OCC1(c2ccc(Cl)c(Cl)c2)CCCNCC1` (racemic), the IC50 was 2.1 nM in data set [1], 35 nM in [2] and more than 1000 nM in data set [3]. For the same compound, the Ratio IC50 is 17 in the data set listed under Homo sapiens [4] and more than 480 in the data set listed under Homo sapiens [5]. On CYP2D6, this compound displayed an inhibition at 10 µM of 44%.
On to `CN(C)C(=O)[C@@H]1CNCCO[C@H]1c1ccc(Cl)c(Cl)c1.Cl`, for which the figures for the IC50 in data set [1], in data set [2] and in [3] were 0.77 nM, 350 nM and 70 nM, respectively. The results for the Ratio IC50 in the data set listed under Homo sapiens [4] and in the data set listed under Homo sapiens [5] were 460 and 91, respectively. In addition, the Occ in the data set with Rattus norvegicus [6] came out at 68%.
For `CNC(=O)[C@@H]1CNCCO[C@H]1c1ccc(Cl)c(Cl)c1`, the figures for the half-maximal inhibitory concentration (IC50) in data set [1], in data set [2] and in [3] were 12 nM, more than 1000 nM and more than 1000 nM, respectively. In addition, the Ratio IC50 in the data set filed under Homo sapiens [4] and in the data set listed under Homo sapiens [5] was more than 83 each time.
On to `CC(=O)NCC[C@@H]1CNCCO[C@H]1c1ccc(Cl)c(Cl)c1`, for which the results for the IC50 in [1], in [2] and in [3] were 5.8 nM, 200 nM and more than 1000 nM, respectively. Also, the Ratio IC50 is 35 in the data set listed under Homo sapiens [4] and more than 170 in the data set filed under Homo sapiens [5].
`Cl.OC[C@@H]1CNCCO[C@H]1c1ccc(Cl)c(Cl)c1`: the IC50 stood at 2 nM in [1], 97 nM in data set [2] and 3100 nM in [3]. In addition, the figures for the Ratio IC50 in the data set listed under Homo sapiens [4] and in the data set filed under Homo sapiens [5] were 50 and 1800, respectively. In addition, at 10 µM the inhibition at CYP2D6 was 34%. Besides, the Occ with Rattus norvegicus [6] amounted to 68%.
In the case of `OC[C@]1(c2ccc(Cl)c(Cl)c2)CCNCCO1`, the concentration for half-maximal inhibition (IC50) in data set [1] is 700 nM; in data set [2], 330 nM; in data set [3], more than 10000 nM. Further, the values for the Ratio IC50 in the data set listed under Homo sapiens [4] and in the data set filed under Homo sapiens [5] were 0.47 and more than 14, respectively. This compound also returned an inhibition at 10 µM on CYP2D6 of 21%.
Consider `OCC1(c2ccc(Cl)c(Cl)c2)CCNCCO1` (racemic), for which the IC50 is 17 nM in [1], 200 nM in data set [2] and more than 10000 nM in data set [3]. Also, the Ratio IC50 in the data set filed under Homo sapiens [4] was 12; in the data set filed under Homo sapiens [5] it was more than 590. Besides, the inhibition at 10 µM against CYP2D6 was 19%.
On to `NC(=O)[C@@H]1CNCCO[C@H]1c1ccc(Cl)c(Cl)c1`, for which the IC50 was 52 nM in data set [1], 780 nM in data set [2] and more than 10000 nM in data set [3]. The values for the Ratio IC50 in the data set filed under Homo sapiens [4] and in the data set listed under Homo sapiens [5] were 15 and more than 190, respectively.
On to `CC(=O)NC[C@@H]1CNCCO[C@H]1c1ccc(Cl)c(Cl)c1.O=C(O)/C=C/C(=O)O`, for which the IC50 in data set [1] stood at 0.33 nM; in data set [2], 150 nM; in data set [3], 1500 nM. Also, the Ratio IC50 in the data set listed under Homo sapiens [4] came to 450; in the data set filed under Homo sapiens [5], 4400. Further, the Occ with Rattus norvegicus [6] is recorded as -14%. Moreover, 10 µM produced 15% inhibition on hERG (KCNH2). Besides, in the data set with Rattus norvegicus [7], the Activity result was “Dose-dependent effect”.
Regarding `CC(=O)NC[C@@H]1CNCCO[C@H]1c1ccc(C)c(Cl)c1`, the IC50 in data set [1] was 3.4 nM; in [2], 680 nM; in [3], more than 1000 nM. Moreover, the Ratio IC50 in the data set listed under Homo sapiens [4] is 200; in the data set listed under Homo sapiens [5], more than 300.
With `CCOc1ccccc1O[C@@H](c1ccccc1)[C@@H]1CNCCO1`, the result in the data set with Rattus norvegicus [8] was Active.
`CC(=O)NC[C@@H]1CNCCO[C@H]1c1ccc(Cl)c(F)c1.Cl`: the IC50 in data set [1] was 2.3 nM; in data set [2], more than 1000 nM; in data set [3] it was more than 1000 nM. The Ratio IC50 in the data set filed under Homo sapiens [4] and in the data set filed under Homo sapiens [5] was more than 440 throughout. Moreover, the Occ with Rattus norvegicus [6] was -2.8%.
With `OC[C@@]1(c2ccc(Cl)c(Cl)c2)CCNCCO1`, the IC50 is 5.6 nM in data set [1], 200 nM in data set [2] and more than 10000 nM in data set [3]. In addition, the Ratio IC50 is 35 in the data set listed under Homo sapiens [4] and more than 1800 in the data set listed under Homo sapiens [5]. The inhibition at 10 µM on CYP2D6 amounted to 23%.
For the compound `OC[C@H]1CNCCO[C@H]1c1ccc(Cl)c(Cl)c1`, the IC50 was 6 nM in data set [1], 120 nM in [2] and more than 1000 nM in data set [3]. The Ratio IC50 was 20 in the data set filed under Homo sapiens [4] and more than 170 in the data set filed under Homo sapiens [5]. Testing at 10 µM on CYP2D6 gave an inhibition of 47%.

The values above are taken from ChEMBL document CHEMBL3593224, “Design, synthesis and biological evaluation of a novel series of peripheral-selective noradrenaline reuptake inhibitor” (Bioorg Med Chem, 2015).
